ChEMBL document CHEMBL4396941, “Design, synthesis and biological evaluation of benzamide derivatives as novel NTCP inhibitors that induce apoptosis in HepG2 cells” (Bioorg Med Chem Lett, 2019)
Activity calls are given as the source filed them. The rule behind the calls is not given here.

What was measured:
[1] = tested on: HepG2; assay: Antiproliferative activity against human HepG2 cells assessed as inhibition of cell growth incubated for 24 hrs by MTT assay; assay type: functional, cell-based; details: HepG2, 24 h
In short: (§1)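 HepG2 cells exposed to a range of concentrations for the stated times, then inhibition rate measured by MTT.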

[2] = tested on: Hepatitis B virus; assay: Antiviral activity against hepatitis B virus infected in human HepG2.2.15 cells assessed as HBsAg secretion at 5 uM incubated for 9 days by ELISA (reference value: 8.41+/- 0.54 ng/ml); assay type: functional
[3] = tested on: Hepatitis B virus; assay: Antiviral activity against hepatitis B virus infected in human HepG2.2.15 cells assessed as reduction in HBeAg secretion at 5 uM incubated for 9 days by ELISA (reference value: 25.13 +/- 1.93 ng/ml); assay type: functional
[4] = biological target: T1, Hepatic sodium/bile acid cotransporter (Homo sapiens, UniProt Q14973); assay: Inhibition of human recombinant NTCP expressed in CHO cells assessed as reduction in [3H]taurocholate uptake incubated for 2 mins by scintillation counting method; assay type: cell-based
T1 sequence (Q14973 whole entry): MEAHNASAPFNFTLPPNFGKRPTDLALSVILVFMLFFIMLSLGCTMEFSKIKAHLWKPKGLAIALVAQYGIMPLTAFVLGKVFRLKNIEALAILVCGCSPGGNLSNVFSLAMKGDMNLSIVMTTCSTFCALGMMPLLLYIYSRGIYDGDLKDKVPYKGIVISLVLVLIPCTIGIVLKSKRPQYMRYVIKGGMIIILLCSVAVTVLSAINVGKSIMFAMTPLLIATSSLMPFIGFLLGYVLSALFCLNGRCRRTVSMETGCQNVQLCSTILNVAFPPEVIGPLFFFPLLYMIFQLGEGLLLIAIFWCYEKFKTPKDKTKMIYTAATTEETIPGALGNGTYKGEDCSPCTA

[5] = biological target: T1, Hepatic sodium/bile acid cotransporter; assay: Inhibition of NTCP in human hepatocytes assessed as reduction in Na+-dependent [3H]taurocholate uptake measured at 45s following compound addition by liquid scintillation counting method; assay type: cell-based
[6] = biological target: T1, Hepatic sodium/bile acid cotransporter; assay: Inhibition of human recombinant NTCP expressed in CHO cells assessed as reduction in [3H]taurocholate uptake preincubated for 1 hr by radioactive scintillation counting method; assay type: cell-based
[7] = tested on: Hepatitis B virus; assay: Antiviral activity against hepatitis B virus infected in human HepG2.2.15 cells assessed as reduction in HBV DNA level incubated for 9 days by real time-PCR analysis; assay type: functional, organism-based
[8] = tested on: HepG2; assay: Antiproliferative activity against human HepG2 cells assessed as inhibition of cell growth incubated for 48 hrs by MTT assay; assay type: functional, cell-based; details: HepG2, 48 h; in short: as §1
[9] = tested on: HepG2; assay: Antiproliferative activity against human HepG2 cells assessed as inhibition of cell growth incubated for 72 hrs by MTT assay; assay type: functional, cell-based; details: HepG2, 72 h; in short: as §1
[10] = tested on: HepG2; assay: Induction of cell morphological changes in human HepG2 cells assessed as condensed chromatin at 2.5 to 10 uM incubated for 24 hrs by Hoechst 33258 staining based fluorescence microscopy; assay type: functional
In short: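 HepG2 cells treated 24 h at several concentrations, stained with Hoechst 33258, chromatin morphology examined by fluorescence microscopy.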

[11] = tested on: HepG2; assay: Induction of apoptosis in human HepG2 cells assessed as early apoptotic cells at 2.5 uM incubated for 24 hrs by annexin -V/propidium iodide staining based flow cytometry (reference value: 2.23%); assay type: functional
[12] = tested on: HepG2; assay: Induction of apoptosis in human HepG2 cells assessed as early apoptotic cells at 5 uM incubated for 24 hrs by annexin -V/propidium iodide staining based flow cytometry (reference value: 2.23%); assay type: functional
[13] = tested on: HepG2; assay: Induction of apoptosis in human HepG2 cells assessed as early apoptotic cells at 10 uM incubated for 24 hrs by annexin -V/propidium iodide staining based flow cytometry (reference value: 2.23%); assay type: functional
[14] = tested on: HepG2; assay: Induction of apoptosis in human HepG2 cells assessed as late apoptotic cells at 2.5 uM incubated for 24 hrs by annexin -V/propidium iodide staining based flow cytometry (reference value: 4.72%); assay type: functional
[15] = tested on: HepG2; assay: Induction of apoptosis in human HepG2 cells assessed as late apoptotic cells at 5 uM incubated for 24 hrs by annexin -V/propidium iodide staining based flow cytometry (reference value: 4.72%); assay type: functional
[16] = tested on: HepG2; assay: Induction of apoptosis in human HepG2 cells assessed as late apoptotic cells at 10 uM incubated for 24 hrs by annexin -V/propidium iodide staining based flow cytometry (reference value: 4.72%); assay type: functional
[17] = tested on: HepG2; assay: Induction of apoptosis in human HepG2 cells assessed as upregulation of Bax protein expression at 2.5 to 10 uM incubated for 24 hrs by Western blot analysis; assay type: functional, cell-based
In short: (§2)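 HepG2 cells treated 24 h at several concentrations; NTCP, PARP, Bax, Bcl-2 and caspase-3 detected by western blot.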

[18] = tested on: HepG2; assay: Induction of apoptosis in human HepG2 cells assessed as downregulation of Bcl2 protein expression at 2.5 to 10 uM incubated for 24 hrs by Western blot analysis; assay type: functional, cell-based; in short: as §2
[19] = tested on: HepG2; assay: Induction of apoptosis in human HepG2 cells assessed as increase in caspase-3 cleavage at 2.5 to 10 uM incubated for 24 hrs by Western blot analysis; assay type: functional, cell-based; in short: as §2
[20] = tested on: HepG2; assay: Induction of apoptosis in human HepG2 cells assessed as increase in PARP cleavage at 2.5 to 10 uM incubated for 24 hrs by Western blot analysis; assay type: functional, cell-based; in short: as §2
[21] = tested on: HepG2; assay: Inhibition of NTCP protein expression in human HepG2 cells at 2.5 to 10 uM incubated for 24 hrs by western blot analysis; assay type: functional, cell-based; in short: as §2
[22] = biological target: T1, Hepatic sodium/bile acid cotransporter; assay: Inhibition of NTCP in human hepatocytes; assay type: cell-based

| Compound | IC50 [1] | Activity [2] | Activity [3] | other results |
| --- | --- | --- | --- | --- |
| COc1ccc(/C=N/NC(=O)CNC(=O)c2ccc(C)cc2)c(OCc2ccccc2Cl)c1 | > 50 µM | 7.94 ng/mL | 23.53 ng/mL | – |
| N#Cc1ccc(C(=O)NCC(=O)N/N=C/c2ccccc2OCc2ccccc2Cl)cc1 | > 50 µM | 8.33 ng/mL | 25.22 ng/mL | – |
| O=C(CNC(=O)c1ccc(-c2ccccc2)cc1)N/N=C/c1ccc(OCc2cc3c(cc2Cl)OCO3)cc1 | > 50 µM | 7.66 ng/mL | 23.8 ng/mL | – |
| CC(C)n1c(/C=C/C(O)CC(O)CC(=O)O)c(-c2ccc(F)cc2)c2ccccc21 (stereo unspecified) [FLUVASTATIN] | – | – | – | IC50 [4]: 40 µM |
| O=C1CC(c2ccccc2)CC(=O)C1=CNCCN1CCN(C(=O)Cc2ccccc2)CC1 (stereo unspecified) | 70.2 µM | – | – | – |
| COc1ccc(/C=N/NC(=O)CNC(=O)c2ccc(F)cc2)c(OCc2ccccc2Cl)c1 | 15.7 µM | 4.23 ng/mL | 13.07 ng/mL | – |
| Cc1ccc(C(=O)NCC(=O)N/N=C/c2ccccc2OCc2ccc(C#N)cc2)cc1 | > 50 µM | 8.25 ng/mL | 25.25 ng/mL | – |
| Cc1ccc(C(=O)NCC(=O)N/N=C/c2ccccc2OCc2ccccc2Cl)cc1 | 13.4 µM | 3.95 ng/mL | 15.01 ng/mL | – |
| COc1ccc(COc2ccccc2/C=N/NC(=O)CNC(=O)c2ccc(C)cc2)cc1 | > 50 µM | 7.66 ng/mL | 23.04 ng/mL | – |
| O=C(COc1ccc(Cl)cc1)NCc1ccc(CNC(=O)COc2ccc(Cl)cc2)cc1 | 26.4 µM | – | – | – |
| CCN(CC)c1ccc(/C=N/NC(=O)CNC(=O)c2ccc(C)cc2)c(OCc2ccccc2Cl)c1 | > 50 µM | 8.37 ng/mL | 24.55 ng/mL | – |
| O=C(CNC(=O)c1ccc(-c2ccccc2)cc1)N/N=C/c1ccccc1OCc1ccccc1Cl | > 50 µM | 8.31 ng/mL | 24.88 ng/mL | – |
| CCN(CC)c1ccc(/C=N/NC(=O)CNC(=O)c2ccc(C#N)cc2)c(OCc2ccccc2Cl)c1 | > 50 µM | 8.17 ng/mL | 24.86 ng/mL | – |
| Cc1ccc(C(=O)NCC(=O)N/N=C/c2cccc(OCc3ccccc3Cl)c2)cc1 | 47.5 µM | 5.74 ng/mL | 18.09 ng/mL | – |
| Cc1ccc(C(=O)NCC(=O)N/N=C/c2ccc(OCc3ccccc3Cl)cc2)cc1 | 28.1 µM | 4.83 ng/mL | 14.29 ng/mL | – |
| Cc1ccccc1OCC(=O)N/N=C/c1cccc(OCc2ccccc2)c1 | 18.6 µM | – | – | – |
| COc1ccccc1Oc1c(NS(=O)(=O)c2ccc(C(C)(C)C)cc2)nc(-c2ncccn2)nc1OCCO [BOSENTAN] | – | – | – | IC50 [5]: 30 µM |
| Cc1cccc(CSCCNC(=O)CN(c2cccc(C(F)(F)F)c2)S(C)(=O)=O)c1 | 23.4 µM | – | – | – |
| O=C(CNC(=O)c1cccnc1Cl)N/N=C/c1ccccc1OCc1ccccc1Cl | 16.9 µM | 4.08 ng/mL | 12.55 ng/mL | – |

| Compound | IC50 [1] | Activity [2] | Activity [3] | other results |
| --- | --- | --- | --- | --- |
| O=C(CNC(=O)c1ccc(-c2ccccc2)cc1)N/N=C/c1ccccc1OCc1cc2c(cc1Cl)OCO2 | > 50 µM | 7.72 ng/mL | 24.07 ng/mL | – |
| Cc1ccc(C(=O)NCC(=O)N/N=C/c2ccc(OCc3cc4c(cc3Cl)OCO4)cc2)cc1 | 14.9 µM | 3.91 ng/mL | 11.47 ng/mL | – |
| O=C(CNC(=O)c1ccc(F)cc1)N/N=C/c1ccccc1OCc1ccccc1Cl | 24.9 µM | 5.03 ng/mL | 14.53 ng/mL | – |
| Cc1ccc(C(=O)NCC(=O)N/N=C/c2ccccc2OCc2ccc(Cl)cc2)cc1 | > 50 µM | 7.79 ng/mL | 22.99 ng/mL | – |
| CCCNS(=O)(=O)Nc1ncnc(OCCOc2ncc(Br)cn2)c1-c1ccc(Br)cc1 | – | – | – | IC50 [6]: 10 µM |
| C[C@H](NC(=O)COc1ccc(S(=O)(=O)N[C@H](C)c2ccccc2)cc1)c1ccccc1 | 35.7 µM | – | – | – |
| CCN(CC)c1ccc(/C=N/NC(=O)CNC(=O)c2ccc(F)cc2)c(OCc2ccccc2Cl)c1 | > 50 µM | 8.04 ng/mL | 24.34 ng/mL | – |
| Cc1sc(NC(=O)CCn2cnc3ccccc3c2=O)nc1-c1ccc(Cl)cc1 | 25.4 µM | – | – | – |
| O=C(CNC(=O)c1cccnc1Cl)N/N=C/c1cccc(OCc2ccccc2Cl)c1 | 3.1 µM | 2.05 ng/mL | 6.43 ng/mL | inhibition [7]: Active |
| Cc1ccc(C(=O)NCC(=O)N/N=C/c2ccccc2OCc2cc3c(cc2Cl)OCO3)cc1 | 2.8 µM | 1.93 ng/mL | 7.43 ng/mL | inhibition [7]: Active; IC50 [8]: 1200 nM; IC50 [9]: 900 nM; Activity [10]: Active; Activity [11]: 4.73%; Activity [12]: 5.39%; Activity [13]: 5.99%; Activity [14]: 15.33%; Activity [15]: 21.66%; Activity [16]: 30.48%; Activity [17]: Active; Activity [18]: Active; Activity [19]: Active; Activity [20]: Active; inhibition [21]: Active |
| O=C(CNC(=O)c1cccnc1Cl)N/N=C/c1ccc(OCc2ccccc2Cl)cc1 | 4.7 µM | 2.48 ng/mL | 7.36 ng/mL | inhibition [7]: Active |
| C[C@H](Cn1cnc2c(N)ncnc21)OCP(=O)(O)O [TENOFOVIR ANHYDROUS] | – | 1.72 ng/mL | 5.6 ng/mL | – |
| O=C(CNC(=O)c1ccc(F)cc1)N/N=C/c1ccccc1OCc1cc2c(cc1Cl)OCO2 | 17.1 µM | 3.98 ng/mL | 11.84 ng/mL | – |
| Cc1cc(C)cc(OCC(=O)NCCNC(=O)COc2cc(C)cc(C)c2)c1 | 53.2 µM | – | – | – |
| O=C(CNC(=O)c1cccnc1Cl)N/N=C/c1ccccc1OCc1cc2c(cc1Cl)OCO2 | > 50 µM | 8.39 ng/mL | 25.47 ng/mL | – |
| Cc1cc(OCCCS(C)(=O)=O)cc(C)c1-c1cccc(COc2ccc3c(c2)OC[C@H]3CC(=O)O)c1 | – | – | – | IC50 [22]: 2000 nM |
| C[C@]1(C(=O)NCCOc2ccc(C3CCCCC3)cc2)CO[C@@H](c2ccccc2)OC1 | 32.9 µM | – | – | – |
| O=C(CNC(=O)c1cccnc1)N/N=C/c1ccc(OCc2cc3c(cc2Cl)OCO3)cc1 | 10.1 µM | 3.71 ng/mL | 11.45 ng/mL | – |
| COc1ccc(/C=N/NC(=O)CNC(=O)c2ccc(C#N)cc2)c(OCc2ccccc2Cl)c1 | > 50 µM | 8.29 ng/mL | 25.47 ng/mL | – |
